Experimental data published in ChEMBL document CHEMBL4011622, “The Structure-Activity Relationship of a Tetrahydroisoquinoline Class of N-Methyl-d-Aspartate Receptor Modulators that Potentiates GluN2B-Containing N-Methyl-d-Aspartate Receptors” (J Med Chem, 2017).
pEC50: −log10 of the molar value. Calls of active or inactive are those of the source. The calls are words filed in the database; no cut-off is given here.

Assays:
[1] = molecular target: T1, Glutamate NMDA receptor; Grin1/Grin2b (Rattus norvegicus) (UniProt P35439+Q00960); test: Positive allosteric modulation of recombinant rat GluN1/GluN2B receptor expressed in xenopus laevis oocyte assessed as compound concentration required to show two fold increase in glutamate and glycine-induced current response at holding potential -40mV by two electrode voltage clamp method
[2] = Drug metabolism in human liver microsomes assessed as P450 mediated drug metabolite formation by measuring parent compound half life at […] by LC/MS/MS analysis; format: ADME
[3] = molecular target: T1, Glutamate NMDA receptor; Grin1/Grin2b (Rattus norvegicus); test: Positive allosteric modulation of recombinant rat GluN1/GluN2B receptor expressed in xenopus laevis oocyte assessed as potentiation of glutamate and glycine-induced current response at 30 uM at holding potential -40mV by two electrode voltage clamp method relative to control
Procedure, shortened: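 Two-electrode voltage clamp at -40 mV, 23°C, pH 7.4 Ba²⁺ recording solution, on Xenopus oocytes expressing rat NMDA receptors. Currents were evoked by 100 µM glutamate plus 30 µM glycine, with compound co-applied (DMSO 0.05–0.5% final). […] Each compound used at least 4 oocytes from at least 2 frogs.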

[4] = molecular target: T2, Ionotropic glutamate receptor NMDA 1/2D (Rattus norvegicus) (UniProt P35439+Q62645); test: Positive allosteric modulation of recombinant rat GluN1/GluN2D receptor expressed in xenopus laevis oocyte assessed as potentiation of glutamate and glycine-induced current response at 30 uM at holding potential -40mV by two electrode voltage clamp method relative to control
Procedure, shortened: (§1)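 Two-electrode voltage clamp at -40 mV, 23°C, pH 7.4 Ba²⁺ recording solution, on Xenopus oocytes expressing rat NMDA receptors. Currents were evoked by 100 µM glutamate plus 30 µM glycine, with compound co-applied (DMSO 0.05–0.5% final). Each compound used at least 4 oocytes from at least 2 frogs.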

[5] = Drug metabolism in human liver microsomes assessed as UGT mediated drug metabolite formation by measuring parent compound half life at […] by LC/MS/MS analysis; format: ADME
[6] = molecular target: T3, Glutamate NMDA receptor; Grin1/Grin2c (Rattus norvegicus) (UniProt P35439+Q00961); test: Positive allosteric modulation of recombinant rat GluN1/GluN2C receptor expressed in xenopus laevis oocyte assessed as potentiation of glutamate and glycine-induced current response at 30 uM at holding potential -40mV by two electrode voltage clamp method relative to control; procedure, shortened: as §1
[7] = molecular target: T4, Glutamate NMDA receptor; Grin1/Grin2b (Rattus norvegicus, UniProt P35439+Q00960); test: Positive allosteric modulation of recombinant rat GluN1/GluN2B receptor expressed in xenopus laevis oocyte assessed as potentiation of glutamate and glycine-induced current response at holding potential -40mV by two electrode voltage clamp method; procedure, shortened: as §1
[8] = molecular target: T2, Ionotropic glutamate receptor NMDA 1/2D (Rattus norvegicus); test: Positive allosteric modulation of recombinant rat GluN1/GluN2D receptor expressed in xenopus laevis oocyte assessed as compound concentration required to show two fold increase in glutamate and glycine-induced current response at holding potential -40mV by two electrode voltage clamp method
[9] = molecular target: Glutamate NMDA receptor; Grin1/Grin2c (Rattus norvegicus, UniProt P35439+Q00961); test: Positive allosteric modulation of recombinant rat GluN1/GluN2C receptor expressed in xenopus laevis oocyte assessed as potentiation of glutamate and glycine-induced current response at holding potential -40mV by two electrode voltage clamp method; procedure, shortened: as §1
[10] = molecular target: T3, Glutamate NMDA receptor; Grin1/Grin2c (Rattus norvegicus); test: Positive allosteric modulation of recombinant rat GluN1/GluN2C receptor expressed in xenopus laevis oocyte assessed as compound concentration required to show two fold increase in glutamate and glycine-induced current response at holding potential -40mV by two electrode voltage clamp method
[11] = molecular target: Ionotropic glutamate receptor NMDA 1/2D (Rattus norvegicus, UniProt P35439+Q62645); test: Positive allosteric modulation of recombinant rat GluN1/GluN2D receptor expressed in xenopus laevis oocyte assessed as potentiation of glutamate and glycine-induced current response at holding potential -40mV by two electrode voltage clamp method; procedure, shortened: as §1
[12] = molecular target: T4, Glutamate NMDA receptor; Grin1/Grin2b
[13] = molecular target: T1, Glutamate NMDA receptor; Grin1/Grin2b (Rattus norvegicus); test: Positive allosteric modulation of recombinant rat GluN1/GluN2B receptor expressed in xenopus laevis oocyte co-expressing GluN2A at 10 uM assessed as potentiation of glutamate and glycine-induced current response at holding potential -40mV by two electrode voltage clamp method relative to control
Procedure, shortened: (§2)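 Triheteromeric GluN1/GluN2A/GluN2B receptors were expressed in oocytes using GluN2 subunits with modified intracellular domains controlling surface expression. Compound was tested at 10 µM by TEVC at -40 mV against maximally effective glutamate and glycine; n=14 oocytes.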

[14] = molecular target: T2, Ionotropic glutamate receptor NMDA 1/2D (Rattus norvegicus); test: Positive allosteric modulation of recombinant rat GluN1/GluN2D receptor expressed in xenopus laevis oocyte assessed as potentiation of glycine-induced current response at 30 uM at holding potential -40mV by two electrode voltage clamp method
[15] = molecular target: Glutamate NMDA receptor; Grin1/Grin2a (Rattus norvegicus) (UniProt P35439+Q00959); test: Positive allosteric modulation of recombinant rat GluN1/GluN2A receptor expressed in xenopus laevis oocyte co-expressing GluN2B assessed as potentiation of glutamate and glycine-induced current response at 10 uM at holding potential -40mV by two electrode voltage clamp method relative to control
[16] = molecular target: Ionotropic glutamate receptor NMDA1/2A/2B (Rattus norvegicus) (UniProt P35439+Q00959+Q00960); test: Positive allosteric modulation of recombinant rat GluN1/GluN2A/GluN2B receptor expressed in xenopus laevis oocyte assessed as potentiation of glutamate and glycine-induced current response at 10 uM at holding potential -40mV by two electrode voltage clamp method relative to control; procedure, shortened: as §2
Mus musculus = test: Toxicity in C57Bl/6 mouse assessed as behavioral abnormalities at 10 mg/kg, ip; format: organism-based; conditions: in vivo
Procedure, shortened: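 C57Bl/6 mice (30–35 g) were dosed at 10 mg/kg i.p. in 5% NMP/20% solutol/75% of 20% hydroxypropyl-β-cyclodextrin and observed for behavioral abnormalities after dosing.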

[17] = Drug uptake in C57Bl/6 mouse brain at 10 mg/kg, ip after 4 hrs by LC/MS/MS analysis; format: ADME, organism-based; conditions: read-out: Drug uptake
Procedure, shortened: (§3)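 Male/female not stated; 30–35 g C57Bl/6 mice given 10 mg/kg i.p. at 1.25 mg/mL in 5% NMP/20% solutol/75% of 20% hydroxypropyl-β-cyclodextrin. Blood was taken by cardiac puncture into heparin and brains were collected at 0, 15, 30, 60, 120 and 240 min, three mice per time point. Plasma and brain homogenate (1:4 water) were acetonitrile-precipitated and quantified by LC-MS/MS against an 8-point duplicate standard curve.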

[18] = molecular target: Glutamate receptor ionotropic, kainate 2 (Rattus norvegicus) (UniProt P42260); test: Positive allosteric modulation of recombinant rat GluK2 receptor expressed in xenopus laevis oocyte assessed as potentiation of glutamate-induced current response at 30 uM at holding potential -40mV by two electrode voltage clamp method relative to glutamate
[19] = molecular target: T3, Glutamate NMDA receptor; Grin1/Grin2c (Rattus norvegicus); test: Positive allosteric modulation of recombinant rat GluN1/GluN2C receptor expressed in xenopus laevis oocyte assessed as potentiation of glutamate-induced current response at 30 uM at holding potential -40mV by two electrode voltage clamp method
Procedure, shortened: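 Rat GluN1/GluN2C (modified GluN2C) expressed from injected mRNA in Xenopus oocytes; two-electrode voltage clamp at -40 mV, 23°C, recording solution pH 7.4 (90 NaCl, 1.0 KCl, 0.5 BaCl2, 0.005 EDTA, 10 HEPES, mM). Compound coapplied with 100 µM glutamate and 30 µM glycine; final DMSO 0.05-0.5%.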

[20] = Cmax in C57Bl/6 mouse plasma at 10 mg/kg, ip after 2 hrs by LC/MS/MS analysis; format: ADME, organism-based; set-up: dose 10 mg/kg, route intraperitoneal; procedure, shortened: as §3
[21] = molecular target: T1, Glutamate NMDA receptor; Grin1/Grin2b (Rattus norvegicus); test: Positive allosteric modulation of recombinant rat GluN1/GluN2B receptor expressed in xenopus laevis oocyte assessed as potentiation of glutamate-induced current response at 30 uM at holding potential -40mV by two electrode voltage clamp method
Liver = test: Drug level in human liver microsomes treated with (3-chlorophenyl)(6-isopropoxy-1-((4-methoxyphenoxy)methyl)-3,4-dihydroisoquinolin-2(1H)-yl)methanethione at […] measured at 30 mins by LC/MS/MS analysis; format: ADME, microsome; conditions: 0.5 h
Brain = test: Drug uptake in C57Bl/6 mouse brain at 10 mg/kg, ip after 15 to 30 mins by LC/MS/MS analysis; format: ADME, organism-based; conditions: in vivo, read-out: Drug uptake; procedure, shortened: as §3
[22] = Ratio of drug level in C57Bl/6 mouse brain to plasma at 10 mg/kg, ip after 4 hrs by LC/MS/MS analysis; format: ADME, organism-based; procedure, shortened: as §3
[23] = Ratio of drug level in C57Bl/6 mouse brain to plasma at 10 mg/kg, ip after 15 mins by LC/MS/MS analysis; format: ADME, organism-based; procedure, shortened: as §3
[24] = molecular target: Glutamate receptor 1 (Rattus norvegicus) (UniProt P19490); test: Positive allosteric modulation of recombinant rat GluA1 receptor expressed in xenopus laevis oocyte assessed as potentiation of glutamate-induced current response at 30 uM at holding potential -40mV by two electrode voltage clamp method relative to glutamate
Chain of Glutamate receptor 1 (Rattus norvegicus) (P19490 whole entry): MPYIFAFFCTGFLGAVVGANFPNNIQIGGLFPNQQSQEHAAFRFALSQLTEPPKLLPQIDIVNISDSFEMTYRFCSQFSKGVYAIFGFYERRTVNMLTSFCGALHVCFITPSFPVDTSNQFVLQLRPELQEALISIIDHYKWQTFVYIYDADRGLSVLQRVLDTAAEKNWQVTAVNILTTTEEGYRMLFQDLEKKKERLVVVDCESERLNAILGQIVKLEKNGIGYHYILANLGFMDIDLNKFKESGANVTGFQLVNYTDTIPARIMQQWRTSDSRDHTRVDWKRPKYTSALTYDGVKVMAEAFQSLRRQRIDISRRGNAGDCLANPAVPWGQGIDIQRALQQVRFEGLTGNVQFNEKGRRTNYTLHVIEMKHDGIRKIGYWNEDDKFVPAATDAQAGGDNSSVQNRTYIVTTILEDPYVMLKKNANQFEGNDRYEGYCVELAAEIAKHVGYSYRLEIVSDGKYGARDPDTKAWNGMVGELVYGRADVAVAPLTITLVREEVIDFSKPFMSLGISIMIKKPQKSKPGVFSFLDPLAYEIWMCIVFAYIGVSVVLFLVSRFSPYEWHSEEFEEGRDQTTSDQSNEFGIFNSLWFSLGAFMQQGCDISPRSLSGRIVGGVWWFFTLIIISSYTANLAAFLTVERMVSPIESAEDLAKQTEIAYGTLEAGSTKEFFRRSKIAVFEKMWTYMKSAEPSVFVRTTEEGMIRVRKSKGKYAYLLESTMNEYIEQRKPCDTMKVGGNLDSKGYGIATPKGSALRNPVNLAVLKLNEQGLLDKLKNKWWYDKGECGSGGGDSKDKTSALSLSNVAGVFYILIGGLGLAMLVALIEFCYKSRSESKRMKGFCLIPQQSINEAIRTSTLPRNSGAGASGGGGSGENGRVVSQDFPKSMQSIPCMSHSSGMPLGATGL

Chain of Glutamate receptor ionotropic, kainate 2 (Rattus norvegicus) (P42260 whole entry): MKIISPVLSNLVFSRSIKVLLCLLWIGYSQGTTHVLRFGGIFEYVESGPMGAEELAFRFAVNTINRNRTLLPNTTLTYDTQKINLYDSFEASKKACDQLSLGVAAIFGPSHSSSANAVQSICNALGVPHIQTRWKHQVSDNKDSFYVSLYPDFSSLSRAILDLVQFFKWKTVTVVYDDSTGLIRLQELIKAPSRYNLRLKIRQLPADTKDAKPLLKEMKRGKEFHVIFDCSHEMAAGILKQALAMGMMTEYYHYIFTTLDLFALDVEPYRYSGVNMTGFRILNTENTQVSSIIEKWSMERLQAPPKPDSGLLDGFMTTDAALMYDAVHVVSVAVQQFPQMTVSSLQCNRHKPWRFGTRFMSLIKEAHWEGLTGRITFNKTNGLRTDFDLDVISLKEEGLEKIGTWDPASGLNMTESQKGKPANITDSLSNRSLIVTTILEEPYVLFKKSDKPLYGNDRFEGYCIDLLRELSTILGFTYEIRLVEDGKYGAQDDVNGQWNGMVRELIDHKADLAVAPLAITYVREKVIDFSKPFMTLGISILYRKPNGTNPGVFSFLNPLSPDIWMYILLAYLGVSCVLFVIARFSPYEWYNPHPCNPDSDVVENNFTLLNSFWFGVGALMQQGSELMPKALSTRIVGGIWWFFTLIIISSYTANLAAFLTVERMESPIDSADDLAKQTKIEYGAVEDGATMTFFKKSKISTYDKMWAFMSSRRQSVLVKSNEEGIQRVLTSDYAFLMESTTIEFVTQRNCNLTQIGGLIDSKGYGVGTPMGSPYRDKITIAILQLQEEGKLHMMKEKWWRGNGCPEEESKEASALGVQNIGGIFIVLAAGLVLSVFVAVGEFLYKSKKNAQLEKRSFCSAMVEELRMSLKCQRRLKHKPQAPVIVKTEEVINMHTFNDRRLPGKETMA

Structure (SMILES): COc1ccc(OCC2c3ccc(OC(C)C)cc3CCN2C(=S)c2cccc(Cl)c2)cc1 (stereo not given)
- CD [1]: 2.6 µM
- t1/2 [2]: 29 min
- Emax [3]: 213%
- Emax [4]: 229%
- t1/2 [5]: 29 min
- Emax [6]: 225%
- pEC50 [7]: 6.31
- CD [8]: 0.8 µM
- pEC50 [9]: 6.38
- CD [10]: 1.1 µM
- pEC50 [11]: 6.37

Structure (SMILES): NCCCNCCCCNCCCN [SPERMINE]
- pEC50 [12]: 3.70 to 4.00

Structure (SMILES): CCOc1ccc(OC[C@@H]2c3ccc(OC(C)C)cc3CCN2C(=O)c2cccc(F)c2)cc1
- Activity [13]: 177%
- CD [1]: 40 µM
- Emax [3]: 204%
- Emax [6]: 128%
- pEC50 [7]: 5.33
- Activity [14]: 110%
- Activity [15]: 103%
- pEC50 [9]: 5.44
- Activity [16]: 136%

Structure (SMILES): COc1ccc(OCC2c3ccc(OC(C)C)cc3CCN2C(=O)c2cccc(Cl)c2)cc1 (stereo not given)
- Activity (Mus musculus): Non-Toxic
- concentration at 4 h [17]: 400 nM
- Activity [18]: 96%
- Activity [19]: inactive
- CD [1]: 64 µM
- Activity [3]: 195%
- Emax [3]: 202%
- Cmax [20]: 1700 nM
- pEC50 [7]: 5.28
- CD [8]: 4.9 µM
- Activity [21]: inactive
- Drug metabolism (Liver): Metabolite_Detected
- concentration (Brain): 700 nM
- Activity [14]: inactive
- BPR [22]: 0.9
- BPR [23]: 0.7
- Activity [24]: 106%
- CD [10]: 4.6 µM
- pEC50 [11]: 5.52
